Measurements pooled from the literature.
CDK8: Cyclin-dependent kinase 8 (CDK8, Homo sapiens, UniProt P49336)
CDK8 with cyclin C: Cyclin-dependent kinase 8, with cyclin C (CDK8, Homo sapiens, UniProt P49336)

Structure (SMILES)	target	assay	setting	endpoint	value
O=C(N1CCS(=O)(=O)CC1)N1C[C@H](c2ccc(OC(F)(F)F)cc2)C[C@H](c2nc(C3CC3)no2)C1	CDK8	cell-free assay, competition with immobilised ligand	1 µM	remaining binding	100%
Cn1c2c(c3ccc(Cl)c(Cl)c31)C(C#N)C1(CCCCC1)NC2=O (racemic)	CDK8	thermal stability, DSF	10 µM	ΔTm	0.4 °C
NS(=O)(=O)c1cc(NC(=O)Cc2ccccc2)ccc1Oc1cccc(Cl)c1	CDK8	cell-free assay, competition with immobilised ligand	1 µM	remaining binding	68%
Cc1sc(C(=O)NC2COC2)cc1-n1cc(NC(=O)Nc2c(F)cccc2Cl)cn1	CDK8 with cyclin C	enzyme activity, inhibitor	10 µM	remaining activity	92.7%
Cn1c2c(Cl)c(Cl)ccc2c2cn[nH]c(=O)c21	CDK8	thermal stability, DSF	10 µM	ΔTm	1 °C
CS(=O)(=O)N1CCCC(NC(=O)[C@H](CCC2CCCCC2)NC(=O)c2ccc(CNC(=O)c3cnc4ccccn34)cc2)C1 (stereo partly shown)	CDK8	cell-free assay, competition with immobilised ligand	0.1 µM	remaining binding	42%
CC1(C)NC(=O)c2[nH]c3c(Cl)c(Cl)ccc3c2C1C#N (stereo not shown)	CDK8	thermal stability, DSF	10 µM	ΔTm	0.5 °C
CC(C)(C)c1nc(-c2cccc(NS(=O)(=O)c3c(F)cccc3F)c2F)c(-c2ccnc(N)n2)s1	CDK8 with cyclin C	enzyme activity, inhibitor, radiometric	1 µM	remaining activity	109%
Cn1c2c(c3ccccc31)C(C#N)C(C)(C)NC2=O (stereo not shown)	CDK8	thermal stability, DSF	10 µM	ΔTm	0.8 °C
CCC(=O)N[C@H]1CC[C@@H](C(=O)N(C)c2ccc(-c3nc4ccccc4o3)cc2)C1	CDK8	cell-free assay, competition with immobilised ligand	1 µM	remaining binding	100%
Cc1ccc(C(=O)Nc2ccc(CN3CCN(C)CC3)c(C(F)(F)F)c2)cc1C#Cc1cnc2cccnn12	CDK8	enzyme activity, inhibitor	23.5 nM	remaining activity	9.5%
O=C(Nc1cnn(-c2csc(C(=O)NC3COC3)c2)c1)Nc1c(F)cccc1Cl	CDK8 with cyclin C	enzyme activity, inhibitor	5 µM	remaining activity	99%
CN1CCN(C(=O)c2ccc3cc(CCNc4ccnc5ccc(C#N)cc45)ccc3c2)CC1	CDK8	binding, competition with immobilised ligand	2 µM	inhibition	> 85%
